Reference: ChEMBL document CHEMBL4627393, “Discovery of Potent, Selective, and State-Dependent NaV1.7 Inhibitors with Robust Oral Efficacy in Pain Models: Structure-Activity Relationship and Optimization of Chroman and Indane Aryl Sulfonamides” (J Med Chem, 2020)

How the values were obtained:
[1] = Oral bioavailability in Sprague-Dawley rat at 10 mg/kg measured upto 24 hrs by LC/MS-MS analysis; assay type: ADME, organism-based; settings: in vivo
Method in brief: (§1)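 Pharmacokinetics were run with an IV dose of 1 mg/kg and a PO dose of 10 mg/kg. Parameters reported were AUClast, Cmax, CL, T1/2, Vss and %F.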

[2] = AUClast in Sprague-Dawley rat at 1 mg/kg, iv measured upto 24 hrs by LC/MS-MS analysis; assay type: ADME, organism-based; design: dose 1 mg/kg, time < 24 hr, route intravenous; settings: in vivo
[3] = Half life in Sprague-Dawley rat at 1 mg/kg, iv measured upto 24 hrs by LC/MS-MS analysis; assay type: ADME, organism-based; settings: in vivo
[4] = Volume of distribution at steady state in BALB/c mouse at 1 mg/kg, iv measured upto 24 hrs by LC/MS-MS analysis; assay type: ADME, organism-based; settings: in vivo, read-out: Vdss; method in brief: as §1
[5] = Unbound drug concentration in plasma of formalin-induced C57BL/6 mouse model of nociceptive pain at 3 mg/kg, po administered 30 mins before formalin stimulation and measured after 40 mins; assay type: ADME, organism-based; settings: in vivo
Method in brief: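 Mice were dosed orally at 3 mg/kg 30 min before formalin challenge. Nociceptive behaviour was scored at 0–5 min (phase I) and 10–40 min (phase II). Plasma was collected at the end of the study, and the unbound drug concentration was determined.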

[6] = Tmax in female cynomolgus monkey at 150 mg/kg, po; assay type: ADME, organism-based, Macaca fascicularis; settings: in vivo
Method in brief: (§2)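 Cynomolgus monkeys, 3 male and 3 female, were given a single oral gavage dose of 150 mg/kg. Animals were watched for emesis. Tmax was recorded separately for males and females.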

[7] = Metabolic stability in rat liver microsomes assessed as metabolic rate at 1 uM preincubated for 5 mins followed by NADPH addition and measured up to 30 mins by LC/MS-MS analysis; assay type: ADME, Microsome; settings: 0.5 h
[8] = Cmax in female cynomolgus monkey at 150 mg/kg, po; assay type: ADME, organism-based, Macaca fascicularis; design: dose 150 mg/kg, route oral; settings: in vivo
[9] = AUClast in BALB/c mouse at 10 mg/kg, po measured upto 24 hrs by LC/MS-MS analysis; assay type: ADME, organism-based; design: dose 10 mg/kg, time < 24 hr, route oral; settings: in vivo
[10] = Apparent permeability across apical to basolateral side in human Caco2 cells; assay type: ADME, cell-based; settings: Caco-2
[11] = Cmax in Sprague-Dawley rat at 1 mg/kg, iv measured upto 24 hrs by LC/MS-MS analysis; assay type: ADME, organism-based; design: dose 1 mg/kg, route intravenous; settings: in vivo
[12] = AUClast in female cynomolgus monkey at 150 mg/kg, po; assay type: ADME, organism-based, Macaca fascicularis; design: dose 150 mg/kg, time 0 - last, route oral; settings: in vivo
[13] = Clearance in BALB/c mouse at 1 mg/kg, iv measured upto 24 hrs by LC/MS-MS analysis; assay type: ADME, organism-based; settings: in vivo
[14] = Metabolic stability in mouse liver microsomes assessed as metabolic rate at 1 uM preincubated for 5 mins followed by NADPH addition and measured up to 30 mins by LC/MS-MS analysis; assay type: ADME, Microsome; settings: 0.5 h
[15] = Volume of distribution at steady state in Sprague-Dawley rat at 1 mg/kg, iv measured upto 24 hrs by LC/MS-MS analysis; assay type: ADME, organism-based; settings: in vivo, read-out: Vdss
[16] = AUClast in male cynomolgus monkey at 150 mg/kg, po; assay type: ADME, organism-based, Macaca fascicularis; design: dose 150 mg/kg, route oral, time 0 - last; settings: in vivo
[17] = Metabolic stability in monkey liver microsomes assessed as metabolic rate at 1 uM preincubated for 5 mins followed by NADPH addition and measured up to 30 mins by LC/MS-MS analysis; assay type: ADME, Macaca mulatta, Microsome; settings: rhesus monkey, 0.5 h
[18] = Apparent permeability across basolateral to apical side in human Caco2 cells; assay type: ADME, cell-based; settings: Caco-2
[19] = Metabolic stability in dog liver microsomes assessed as metabolic rate at 1 uM preincubated for 5 mins followed by NADPH addition and measured up to 30 mins by LC/MS-MS analysis; assay type: ADME, Canis lupus familiaris, Microsome; settings: 0.5 h
[20] = Metabolic stability in human liver microsomes assessed as metabolic rate at 1 uM preincubated for 5 mins followed by NADPH addition and measured up to 30 mins by LC/MS-MS analysis; assay type: ADME, Microsome; settings: 0.5 h
[21] = Lipophilicity, log D of the compound; assay type: physicochemical; settings: octanol/water
[22] = AUClast in Sprague-Dawley rat at 10 mg/kg, po measured upto 24 hrs by LC/MS-MS analysis; assay type: ADME, organism-based; design: time < 24 hr, dose 10 mg/kg, route oral; settings: in vivo
[23] = Half life in BALB/c mouse at 1 mg/kg, iv measured upto 24 hrs by LC/MS-MS analysis; assay type: ADME, organism-based; settings: in vivo
[24] = Clearance in Sprague-Dawley rat at 1 mg/kg, iv measured upto 24 hrs by LC/MS-MS analysis; assay type: ADME, organism-based; settings: in vivo
[25] = Cmax in male cynomolgus monkey at 150 mg/kg, po; assay type: ADME, organism-based, Macaca fascicularis; design: dose 150 mg/kg, route oral; settings: in vivo
[26] = Cmax in Sprague-Dawley rat at 10 mg/kg, po measured upto 24 hrs by LC/MS-MS analysis; assay type: ADME, organism-based; design: dose 10 mg/kg, route oral; settings: in vivo
[27] = Cmax in BALB/c mouse at 1 mg/kg, iv measured upto 24 hrs by LC/MS-MS analysis; assay type: ADME, organism-based; design: dose 1 mg/kg, route intravenous; settings: in vivo
[28] = Cmax in BALB/c mouse at 10 mg/kg, po measured upto 24 hrs by LC/MS-MS analysis; assay type: ADME, organism-based; design: dose 10 mg/kg, route oral; settings: in vivo
[29] = Drug concentration in brain of formalin-induced C57BL/6 mouse model of nociceptive pain at 30 mg/kg, […]; assay type: ADME, organism-based; settings: po
[30] = Tmax in male cynomolgus monkey at 150 mg/kg, po; assay type: ADME, organism-based, Macaca fascicularis; settings: in vivo; method in brief: as §2
[31] = AUClast in BALB/c mouse at 1 mg/kg, iv measured upto 24 hrs by LC/MS-MS analysis; assay type: ADME, organism-based; design: time < 24 hr, dose 1 mg/kg, route intravenous; settings: in vivo
[32] = Oral bioavailability in BALB/c mouse at 10 mg/kg measured upto 24 hrs by LC/MS-MS analysis; assay type: ADME, organism-based; settings: in vivo; method in brief: as §1

Cn1nccc1-c1cc(C(F)(F)F)ccc1[C@H]1CCc2cc(S(=O)(=O)Nc3ncccn3)ccc21
bioavailability [1]: 58%
AUC(0-t) at 24 h [2]: 7.9 µM·h
half-life [3]: 2.7 h
Vd [4]: 0.8 L/kg
Cp(f) [5]: 0.343 µM
Tmax [6]: 1.5 h
Drug metabolism [7]: 0.04 nmol/min/mg
Cmax [8]: 69 µM
AUC(0-t) at 24 h [9]: 84 µM·h
Papp A→B [10]: 31.5 ×10⁻⁶ cm/s
Cmax [11]: 2.5 µM
AUC(0-t) [12]: 601 µM·h
clearance [13]: 3.3 mL/min/kg
Drug metabolism [14]: 0.03 nmol/min/mg
Vd [15]: 1 L/kg
AUC(0-t) [16]: 684 µM·h
Drug metabolism [17]: 0.03 nmol/min/mg
Papp B→A [18]: 36.7 ×10⁻⁶ cm/s
Drug metabolism [19]: 0.02 nmol/min/mg
Drug metabolism [20]: 0.03 nmol/min/mg
logD [21]: 2.4
AUC(0-t) at 24 h [22]: 46 µM·h
half-life [23]: 2.8 h
clearance [24]: 4.9 mL/min/kg
Cmax [25]: 66 µM
Cmax [26]: 10.9 µM
Cmax [27]: 2 µM
Cmax [28]: 18 µM
concentration at 40 min [29]: 2.1 µM
Tmax [30]: 2 h
AUC(0-t) at 24 h [31]: 8.5 µM·h
bioavailability [32]: 99%
